The source made the active and inactive calls. The calls are words filed in the database; no cut-off is given here.
Legend:
[1] = biological target: T1, Histone-lysine N-methyltransferase SUV39H1 (Homo sapiens) (UniProt O43463); conditions: HL-60, dose 20.0 nM, time 48.0 hrs
T1 sequence (whole entry): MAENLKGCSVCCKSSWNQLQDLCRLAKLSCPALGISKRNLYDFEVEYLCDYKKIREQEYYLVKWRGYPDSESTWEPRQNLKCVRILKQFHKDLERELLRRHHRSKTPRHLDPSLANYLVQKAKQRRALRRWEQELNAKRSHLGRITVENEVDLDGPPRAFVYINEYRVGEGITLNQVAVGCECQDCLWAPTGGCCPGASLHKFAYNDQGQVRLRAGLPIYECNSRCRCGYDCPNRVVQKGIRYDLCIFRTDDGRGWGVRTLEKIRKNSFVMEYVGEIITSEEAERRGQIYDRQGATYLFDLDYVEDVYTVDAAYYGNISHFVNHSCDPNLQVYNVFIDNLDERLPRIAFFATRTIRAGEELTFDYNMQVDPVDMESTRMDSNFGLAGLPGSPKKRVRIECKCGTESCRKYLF

[2] = tested on: HL-60; experiment: Induction of myeloid differentiation in human HL-60 cells at 20 nM assessed as decrease in SUV39H1 mRNA expression measured after 48 hrs by RT-PCR assay; assay type: functional, cell-based
Method in brief: (§1)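 Treatment was 48 h. Total RNA (1 µg) was reverse transcribed, then SYBR green real-time PCR was run with actin as internal control: 95 °C 5 min, then 30 cycles of 95 °C/45 s, 60 °C/45 s, 72 °C/45 s. Mean ± s.e. of three independent experiments, compared with untreated control.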

[3] = biological target: T1, Histone-lysine N-methyltransferase SUV39H1 (Homo sapiens); conditions: U-937, dose 20.0 nM, time 48.0 hrs
[4] = biological target: T1, Histone-lysine N-methyltransferase SUV39H1 (Homo sapiens); conditions: HL-60, dose 20.0 nM, time 48.0 hrs; remark: listed apart in the source
[5] = tested on: KG-1a; experiment: Induction of myeloid differentiation in human KG-1a cells at 20 nM assessed as decrease in G9a mRNA expression measured after 48 hrs by RT-PCR assay; assay type: functional, cell-based
Method in brief: as §1

[6] = tested on: KG-1a; experiment: Induction of myeloid differentiation in human KG-1a cells at 20 nM in combination with 0.5 uM SAHA measured after 12 hrs by Liu's staining method; assay type: functional, cell-based
Method in brief: (§2)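 Cells received single epigenetic inhibitors or combinations and were collected by cytospin. After Liu's staining (reagent A 1 min, reagent B 2.5 min), differentiated cells were counted under a light microscope. Mean ± s.e. of three independent experiments.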

[7] = tested on: KG-1a; experiment: Induction of myeloid differentiation in human KG-1a cells at 20 nM assessed as decrease in SUV39H1 mRNA expression measured after 48 hrs by RT-PCR assay; assay type: functional, cell-based
Method in brief: as §1

[8] = biological target: T1, Histone-lysine N-methyltransferase SUV39H1 (Homo sapiens); conditions: HL-60, dose 20.0 nM, time 48.0 hrs; remark: listed apart in the source
[9] = biological target: T1, Histone-lysine N-methyltransferase SUV39H1 (Homo sapiens); conditions: KG-1a, dose 20.0 nM, time 48.0 hrs
[10] = tested on: U-937; experiment: Induction of myeloid differentiation in human U-937 cells at 20 nM assessed as decrease in G9a mRNA expression measured after 48 hrs by RT-PCR assay; assay type: functional, cell-based
Method in brief: as §1

[11] = tested on: HL-60; experiment: Induction of myeloid differentiation in human HL-60 cells at 20 nM assessed as appearance of nuclear segmentation measured after 12 hrs by Liu's staining method; assay type: functional, cell-based
Method in brief: (§3)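 Cells exposed 12 h were spun onto slides by cytospin. They were stained with Liu's reagent A for 1 min, then reagent B for 2.5 min, and morphology was examined by light microscopy.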

[12] = tested on: U-937; experiment: Induction of myeloid differentiation in human U-937 cells at 20 nM in combination with 0.5 uM SAHA measured after 12 hrs by Liu's staining method; assay type: functional, cell-based
Method in brief: as §2

[13] = tested on: U-937; experiment: Induction of myeloid differentiation in human U-937 cells at 20 nM assessed as increase in CD11b mRNA expression measured after 48 hrs by RT-PCR assay; assay type: functional, cell-based
Method in brief: as §1

[14] = tested on: HL-60; experiment: Induction of myeloid differentiation in human HL-60 cells at 20 nM assessed as decrease in G9a mRNA expression measured after 48 hrs by RT-PCR assay; assay type: functional, cell-based
Method in brief: as §1

[15] = tested on: KG-1a; experiment: Induction of myeloid differentiation in human KG-1a cells at 20 nM assessed as reduction of nucleus to cytoplasm ratio measured after 12 hrs by Liu's staining method; assay type: functional, cell-based
Method in brief: as §3

[16] = tested on: HL-60; experiment: Induction of myeloid differentiation in human HL-60 cells at 20 nM assessed as reduction of nucleus to cytoplasm ratio measured after 12 hrs by Liu's staining method; assay type: functional, cell-based
Method in brief: as §3

[17] = tested on: U-937; experiment: Induction of myeloid differentiation in human U-937 cells at 20 nM assessed as decrease in SUV39H1 mRNA expression measured after 48 hrs by RT-PCR assay; assay type: functional, cell-based
Method in brief: as §1

[18] = biological target: T1, Histone-lysine N-methyltransferase SUV39H1 (Homo sapiens); conditions: U-937, dose 20.0 nM, time 48.0 hrs; remark: listed apart in the source
[19] = tested on: HL-60; experiment: Induction of myeloid differentiation in human HL-60 cells at 20 nM in combination with 0.5 uM SAHA measured after 12 hrs by Liu's staining method; assay type: functional, cell-based
Method in brief: as §2

[20] = tested on: HL-60; experiment: Induction of myeloid differentiation in human HL-60 cells at 20 nM assessed as increase in CD11b mRNA expression measured after 48 hrs by RT-PCR assay; assay type: functional, cell-based
Method in brief: as §1

[21] = biological target: T1, Histone-lysine N-methyltransferase SUV39H1 (Homo sapiens); conditions: KG-1a, dose 20.0 nM, time 48.0 hrs; remark: listed apart in the source
[22] = tested on: KG-1a; experiment: Induction of myeloid differentiation in human KG-1a cells at 20 nM assessed as increase in CD11b mRNA expression measured after 48 hrs by RT-PCR assay; assay type: functional, cell-based
Method in brief: as §1

[23] = biological target: T1, Histone-lysine N-methyltransferase SUV39H1 (Homo sapiens); conditions: U-937, dose 20.0 nM, time 48.0 hrs; remark: listed apart in the source
[24] = tested on: KG-1a; experiment: Induction of myeloid differentiation in human KG-1a cells at 20 nM assessed as appearance of nuclear segmentation measured after 12 hrs by Liu's staining method; assay type: functional, cell-based
Method in brief: as §3

[25] = biological target: T1, Histone-lysine N-methyltransferase SUV39H1 (Homo sapiens); conditions: U-937, dose 20.0 nM, time 48.0 hrs; remark: listed apart in the source
[26] = biological target: T1, Histone-lysine N-methyltransferase SUV39H1 (Homo sapiens); conditions: KG-1a, dose 20.0 nM, time 48.0 hrs; remark: listed apart in the source
[27] = biological target: T1, Histone-lysine N-methyltransferase SUV39H1 (Homo sapiens); conditions: HL-60, dose 20.0 nM, time 48.0 hrs; remark: listed apart in the source
[28] = biological target: T1, Histone-lysine N-methyltransferase SUV39H1 (Homo sapiens); conditions: KG-1a, dose 20.0 nM, time 48.0 hrs; remark: listed apart in the source
[29] = tested on: U-937; experiment: Induction of myeloid differentiation in human U-937 cells at 50 nM in combination with 20 nM chaetocin measured after 12 hrs by Liu's staining method; assay type: functional, cell-based
Method in brief: as §2

[30] = tested on: HL-60; experiment: Cytotoxicity against human HL-60 cells at 20 nM assessed as decrease in cell viability in combination with 50 nM JQ-1 measured after 24 hrs by MTT assay; assay type: functional, cell-based
[31] = tested on: U-937; experiment: Cytotoxicity against human U-937 cells at 20 nM assessed as decrease in cell viability in combination with 50 nM JQ-1 measured after 24 hrs by MTT assay; assay type: functional, cell-based
[32] = tested on: HL-60; experiment: Induction of myeloid differentiation in human HL-60 cells at 50 nM in combination with 20 nM chaetocin measured after 12 hrs by Liu's staining method; assay type: functional, cell-based
Method in brief: as §2

[33] = tested on: KG-1a; experiment: Cytotoxicity against human KG-1a cells at 20 nM assessed as decrease in cell viability in combination with 50 nM JQ-1 measured after 24 hrs by MTT assay; assay type: functional, cell-based
[34] = tested on: KG-1a; experiment: Induction of myeloid differentiation in human KG-1a cells at 50 nM in combination with 20 nM chaetocin measured after 12 hrs by Liu's staining method; assay type: functional, cell-based
Method in brief: as §2

[35] = tested on: U-937; experiment: Cytotoxicity against human U-937 cells at 20 nM assessed as decrease in cell viability in combination with 0.5 uM SAHA measured after 24 hrs by MTT assay; assay type: functional
[36] = tested on: KG-1a; experiment: Cytotoxicity against human KG-1a cells at 20 nM assessed as decrease in cell viability in combination with 0.5 uM SAHA measured after 24 hrs by MTT assay; assay type: functional
[37] = tested on: HL-60; experiment: Cytotoxicity against human HL-60 cells at 20 nM assessed as decrease in cell viability in combination with 0.5 uM SAHA measured after 24 hrs by MTT assay; assay type: functional
[38] = tested on: KG-1a; experiment: Cytotoxicity against human KG-1a cells assessed as decrease in cell viability measured after 48 hrs by MTT assay; assay type: functional, cell-based
[39] = tested on: HL-60; experiment: Cytotoxicity against human HL-60 cells assessed as decrease in cell viability measured after 48 hrs by MTT assay; assay type: functional, cell-based; conditions: HL-60, 48 h
[40] = tested on: HL-60; experiment: Cytotoxicity against human HL-60 cells assessed as decrease in cell viability measured after 24 hrs by MTT assay; assay type: functional, cell-based; conditions: HL-60, 24 h
Method in brief: (§4)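 MTT viability read 24 h after exposure over a low concentration range (0–25 μM for one inhibitor, 0–100 for the other as printed). IC50 was derived for each line. Culture: HL-60 and U937 in RPMI + 10% FBS, KG-1a in IMDM + 15% FBS.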

[41] = tested on: KG-1a; experiment: Cytotoxicity against human KG-1a cells assessed as decrease in cell viability measured after 24 hrs by MTT assay; assay type: functional, cell-based
Method in brief: as §4

[42] = tested on: U-937; experiment: Cytotoxicity against human U-937 cells assessed as decrease in cell viability measured after 24 hrs by MTT assay; assay type: functional, cell-based; conditions: U-937, 24 h
Method in brief: as §4

[43] = tested on: U-937; experiment: Cytotoxicity against human U-937 cells assessed as decrease in cell viability measured after 48 hrs by MTT assay; assay type: functional, cell-based; conditions: U-937, 48 h

`CN1C(=O)[C@@]23C[C@]4([C@]56C[C@@]78SS[C@@](CO)(C(=O)N7[C@H]5Nc5ccccc56)N(C)C8=O)c5ccccc5N[C@@H]4N2C(=O)[C@]1(CO)SS3` was tested, and the inhibition [1] was “Active”, the Activity [2] was “Active” and the inhibition [3] was “inactive”. For the same compound, the inhibition [4] was “Active”, the Activity [5] was “Active” and the Activity [6] was “inactive”. The Activity [7] was “Active”, the inhibition [8] was “Active” and the inhibition [9] was “Active”. The Activity [10] was “inactive”, the Activity [11] was “Active” and the Activity [12] was “inactive”. The Activity [13] was “Active”, the Activity [14] was “Active” and the Activity [15] was “Active”. The Activity [16] was “Active”, the Activity [17] was “inactive” and the inhibition [18] was “inactive”. The Activity [19] was “inactive”, the Activity [20] was “Active” and the inhibition [21] was “Active”. The Activity [22] was “Active”, the inhibition [23] was “inactive” and the Activity [24] was “Active”. The inhibition [25] was “inactive”, the inhibition [26] was “Active” and the inhibition [27] was “Active”. For the same compound, the inhibition [28] was “Active”.

For `CN1C(=O)[C@@]23C[C@]4([C@]56C[C@@]78SS[C@@](CO)(C(=O)N7[C@H]5Nc5ccccc56)N(C)C8=O)c5ccccc5N[C@@H]4N2C(=O)[C@]1(CO)SS3.Cc1sc2c(c1C)C(c1ccc(Cl)cc1)=N[C@@H](CC(=O)OC(C)(C)C)c1nnc(C)n1-2`, the Activity [29] was “inactive”, the Activity [30] was “Active” and the Activity [31] was “inactive”. The Activity [32] was “inactive”, the Activity [33] was “Active” and the Activity [34] was “inactive”.

In the case of `CN1C(=O)[C@@]23C[C@]4([C@]56C[C@@]78SS[C@@](CO)(C(=O)N7[C@H]5Nc5ccccc56)N(C)C8=O)c5ccccc5N[C@@H]4N2C(=O)[C@]1(CO)SS3.O=C(CCCCCCC(=O)Nc1ccccc1)NO`, the Activity [6] is reported as “inactive”, the Activity [12] is reported as “inactive” and the Activity [19] is reported as “inactive”.

Compound `CN1C(=O)[C@@]23C[C@]4([C@]56C[C@@]78SS[C@@](CO)(C(=O)N7[C@H]5Nc5ccccc56)N(C)C8=O)c5ccccc5N[C@@H]4N2C(=O)[C@]1(CO)SS3` [CHAETOCIN] has an Activity [35] of 20%, an Activity [36] of 40% and an Activity [37] of 40%. For the same compound, the IC50 [38] was 0.095 nM, the IC50 [39] was 0.127 nM and the IC50 [40] was 0.153 nM. It also gave an IC50 [41] of 0.103 nM, an IC50 [42] of 0.096 nM and an IC50 [43] of 0.082 nM.
